TRPC4 agonist: activators of mouse TRPC4 channel, primary screen, Fluo4 calcium, HEK293 TRPC4beta/mu-opioid cells; Short transient receptor potential channel 4 (Mus musculus), Q9QUQ5; actives 0.49% (n = 310,000); B-score at 10 µM; Fluo4 calcium fluorescence; hits give high values;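 active = B-score above 5 SD of library B-scores, and initial fluorescence ratio not above library mean plus 5 SD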;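 also: positive B-score marks a calcium rise read as TRPC4 activation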
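Incubation: 45 min room-temperature Fluo4 loading, 110 s read / System: HEK293 cells stably co-expressing mouse TRPC4beta and mu-opioid receptor / Signal: Fluo4 fluorescence, kinetic / Control set: buffer (low) and maximal DAMGO (high) / Measure: integrated baseline-normalised fluorescence ratio, converted to per-well B score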
TRPC6 inh: mouse TRPC6 channel inhibitors, primary screen, cell-based, HEK293, membrane potential dye | Short transient receptor potential channel 6 (Mus musculus), Q61143 | ACh-evoked depolarization; hits give low values | B-score at 10 µM | actives 1.1% (n = 310,000);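 active = B-score under library mean minus 3 SD, initial fluorescence not abnormally high, positive integrated signal ratio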;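 also: B-score derived from integrated fluorescence ratio over the kinetic read; more negative B-score means stronger inhibition of depolarization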
Target sequence (Q61143 whole entry, looked up): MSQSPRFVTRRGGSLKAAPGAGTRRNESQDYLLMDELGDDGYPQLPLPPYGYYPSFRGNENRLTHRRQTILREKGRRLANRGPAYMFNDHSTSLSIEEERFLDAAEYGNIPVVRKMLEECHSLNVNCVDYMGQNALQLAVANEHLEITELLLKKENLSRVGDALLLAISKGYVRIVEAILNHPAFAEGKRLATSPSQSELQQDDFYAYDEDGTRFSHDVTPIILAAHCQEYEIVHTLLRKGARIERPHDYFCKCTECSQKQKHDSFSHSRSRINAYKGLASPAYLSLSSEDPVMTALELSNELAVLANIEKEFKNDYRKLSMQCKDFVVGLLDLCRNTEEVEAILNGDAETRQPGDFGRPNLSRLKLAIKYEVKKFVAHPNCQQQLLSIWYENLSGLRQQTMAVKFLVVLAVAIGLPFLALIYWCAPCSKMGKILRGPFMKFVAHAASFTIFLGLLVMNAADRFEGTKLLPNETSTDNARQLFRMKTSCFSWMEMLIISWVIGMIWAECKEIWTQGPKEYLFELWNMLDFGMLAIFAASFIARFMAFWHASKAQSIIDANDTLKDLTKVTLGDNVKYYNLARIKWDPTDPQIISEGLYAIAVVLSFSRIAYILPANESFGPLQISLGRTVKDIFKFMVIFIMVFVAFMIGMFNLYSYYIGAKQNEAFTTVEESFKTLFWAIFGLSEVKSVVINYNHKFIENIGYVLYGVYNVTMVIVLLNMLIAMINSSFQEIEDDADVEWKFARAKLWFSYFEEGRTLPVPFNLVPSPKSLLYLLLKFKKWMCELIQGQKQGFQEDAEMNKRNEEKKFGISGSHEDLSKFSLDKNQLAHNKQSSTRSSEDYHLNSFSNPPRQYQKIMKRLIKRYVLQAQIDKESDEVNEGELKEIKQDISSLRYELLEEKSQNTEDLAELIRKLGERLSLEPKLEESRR
TRPC6 act: mouse TRPC6 channel activators, primary screen, cell-based, HEK293, membrane potential dye | Short transient receptor potential channel 6 (Mus musculus), Q61143 | HEK293-TRPC6 membrane potential dye fluorescence; hits give high values | B-score at 10 µM | actives 0.13% (n = 310,000) | AID 2550, 2010;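 active = B-score of the integrated fluorescence ratio above library mean plus 3 SD, and starting fluorescence ratio within library mean plus 5 SD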;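 also: higher score means more depolarization so channel activation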
TRPC4 inh: inhibitors of mouse TRPC4 channel, primary screen, Fluo4 calcium, HEK293 TRPC4beta/mu-opioid cells; Short transient receptor potential channel 4 (Mus musculus), Q9QUQ5; DAMGO-evoked Fluo4 calcium flux; hits give low values; B-score at 10 µM; actives 0.39% (n = 300,000); AID 2247, 2010;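 active = B-score over 3 SD under the library average, no early fluorescence shift, positive overall ratio signal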
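System: stable TRPC4beta/mu-opioid receptor HEK293 cells; Dosing: single-point compound dosing; Measured by: Fluo4 Ca2+ flux fluorescence; Read-out basis: per-well B score of integrated baseline-normalized Fluo4 ratio.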
DNA FID counter: compounds displacing fluorescent DNA intercalator, primary screen, artefact control for HCV NS3 helicase inhibitor project, biochemical, FID fluorescence; inhibition, % at 7.9 µM; AID 1845, 2009; DNA fluorescent intercalator displacement; actives 0.17% (n = 290,000); in the data active = inhibition above about 37%;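 also: higher means more ethidium bromide displaced from hairpin DNA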
TRPC4 potent: positive allosteric modulators of TRPC4, primary screen, cell-based, mouse TRPC4beta, HEK293 mu-opioid, Fluo-4 calcium; DAMGO EC20, Fluo-4 Ca2+ flux; hits give high values; Short transient receptor potential channel 4 (Mus musculus), Q9QUQ5; B-score at 10 µM; AID 2227, 2009; actives 0.42% (n = 310,000);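 active = B-score of calcium response area above 5 SD of library B-scores, with initial fluorescence ratio within 5 SD of library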
Large screens that a line does not name were inactive. An excerpt weighted towards active compounds, which were near 2.3% of everything screened.

CC(C)N(CC(N)=O)C(=O)Cc1coc2cc3c(cc12)CCC3	TRPC4 potent 13
CN(C)CCN(C(=O)c1ccc(S(=O)(=O)N2CCCC2)cc1)c1nc2ccc(Br)cc2s1	none
CCCOc1ccc(CSC2=NCCN2)cc1[N+](=O)[O-]	TRPC4 potent 12
Cc1ccc(NC(=O)CSc2nc3ncc(Cl)cc3[nH]2)c(C)c1	none
CCOC(=O)COc1cc(-n2c(=S)[nH]c3ccccc3c2=O)c(Cl)cc1Cl	TRPC4 potent 31
OC(COc1ccc2ccccc2c1)Cn1ccnc1 (configuration not stated)	TRPC4 potent 11
COc1ccccc1CN1CCCC(CNC(=O)c2cccc3ccccc23)C1 (configuration not stated)	none
CCCCN(C)CCNC(=O)c1cc(-c2cccnc2)nc2ccc(S(=O)(=O)N3CCC(C)CC3)cc12	TRPC4 agonist 57
Cc1nc(NC(=O)CSc2nnc(C3CC3)n2C)sc1C	none
NNC(=O)c1[nH]c2ccc([N+](=O)[O-])cc2c1-c1ccccc1	TRPC4 inh -6
O=C(CS(=O)(=O)c1ccc(Cl)cc1)NCc1ccccc1	none
COC(=O)Nc1ccc2c(c1)N(C(=O)CCN1CCN3CCCC3C1)c1ccccc1S2 (configuration not stated)	DNA FID counter 39
Cc1cc(Cl)cc(Cl)c1OCCCCN(C)C	TRPC4 potent 36
COc1cc(/C=C2\C(=N)N3N=C(C)SC3=NC2=O)cc(Cl)c1OCCOc1ccc(NC(C)=O)cc1	none
Cc1cccc(N2CCN(C(=O)CSc3nc4ccccc4nc3N3CC(C)OC(C)C3)CC2)c1C (configuration not stated)	none
CSC1=NC2(C[C@H]2c2ccccc2)C(=O)N1C (some centres not stated)	none (no result: DNA FID counter)
CCOC(=O)C1(Cc2cccc(F)c2)CCN(Cc2c(C)nn(CC)c2C)CC1	TRPC4 inh -6
Cn1c(=O)n(CC(=O)NCC2CCCO2)c(=O)c2c3c(sc21)CCCC3 (configuration not stated)	none
COC(=O)c1cc(S(=O)(=O)N2CCN(Cc3ccccc3)CC2)c[nH]1	none
COc1ccc(/C=C2/SC(=S)N(CCCC(=O)Nc3ccccc3C(=O)O)C2=O)cc1	TRPC4 inh -6
Cn1cc(Br)c(C(=O)N/N=C/c2cc3ccccc3nc2Cl)n1	none
NCCc1nc(-c2ccccc2)cs1	TRPC4 agonist 116
O=C(O)CCC(=O)NN1C(=O)c2ccccc2NC1c1ccc(F)cc1 (configuration not stated)	TRPC4 potent 11
CCOc1ccc(-c2c(C(=O)N/N=C/c3ccc(OC(C)C)cc3)nnn2-c2nonc2N)cc1	none
CN1CCC(N(C)C(=O)/C(C#N)=C/c2ccccc2)CC1	none
CCCN1CCC(=O)N(CCN=[N+]=[N-])CC1	none
CN(C)CCCN(Cc1cc2cc3c(cc2[nH]c1=O)OCO3)C(=S)Nc1ccccc1	DNA FID counter 47
Fc1ccc(C(c2nnnn2Cc2ccco2)N2CCN(C3CCCCC3)CC2)cc1 (configuration not stated)	TRPC4 agonist 196
c1ccc(Cn2nnnc2C(c2cccnc2)N2CCN(C3CCCCC3)CC2)cc1 (configuration not stated)	TRPC4 agonist 103
Cc1ccc(S(=O)(=O)Nc2ccc(C(=O)N3CCOCC3)cc2)cc1	none
CC(C)CC(=O)Nc1c(C(=O)N2CCN(Cc3ccccc3)CC2)oc2ccccc12	none
Cc1ccc(/C=C2\SC(=S)N(CCCC(=O)Nc3ccccc3C(=O)O)C2=O)cc1	none
O=C(NCC(c1ccco1)N1CCc2ccccc2C1)C(=O)Nc1cc(F)ccc1F (configuration not stated)	none (no result: DNA FID counter)
CCCCn1c(SCC(=O)OCC)nc2c(sc(=S)n2-c2ccccc2OC)c1=O	TRPC4 inh -6
CN1CCN(c2cc(N3CCN(C(=O)c4ccco4)CC3)c3c4c(onc24)-c2ccccc2C3=O)CC1	none
O=C(COc1ccccc1)N1c2ccccc2Sc2ccccc21	none
C/C(CC(=O)NC(C)(C)C)=N\NC(=O)COc1ccc(C)cc1Br	TRPC4 potent 11

Assay outcomes from PubChem.
